From ChEMBL document CHEMBL3091366, “New 5-Aryl-1H-imidazoles display in vitro antitumor activity against apoptosis-resistant cancer models, including melanomas, through mitochondrial targeting” (J Med Chem, 2013)

Key:
Assay type in all cases: functional, cell-based
LoVo = assay: Cytotoxicity against apoptotic-sensitive human LoVo cells assessed as growth inhibition after 72 hrs by MTT-based colorimetric assay; settings: Homo sapiens, LoVo, 72 h
How it was run: (§1)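 MTT colorimetric assay, 72 h exposure to the fumarate salt. Read-out is reduction of MTT to formazan by living cells. IC50 is the concentration that reduces the whole cell population by 50%. Six replicates per condition. Where compounds were not tested on every line, apoptosis-sensitive lines were PC3, MCF-7, LoVo and B16F10, and apoptosis-resistant lines were U373, T98G, A549 and SK-MEL-28.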

MCF7 = assay: Cytotoxicity against apoptotic-sensitive human MCF7 cells assessed as growth inhibition after 72 hrs by MTT-based colorimetric assay; settings: Homo sapiens, MCF7, 72 h; how it was run: as §1
PC-3 = assay: Cytotoxicity against apoptotic-sensitive human PC3 cells assessed as growth inhibition after 72 hrs by MTT-based colorimetric assay; settings: Homo sapiens, PC-3, 72 h; how it was run: as §1
B16-F10 = assay: Cytotoxicity against apoptotic-sensitive mouse B16F10 cells assessed as growth inhibition after 72 hrs by MTT-based colorimetric assay; settings: B16-F10, 72 h; how it was run: as §1
SK-MEL-28 = assay: Cytotoxicity against apoptotic-resistant human SK-MEL-28 cells assessed as growth inhibition after 72 hrs by MTT-based colorimetric assay; settings: Homo sapiens, SK-MEL-28, 72 h; how it was run: as §1
A549 = assay: Cytotoxicity against apoptotic-resistant human A549 cells assessed as growth inhibition after 72 hrs by MTT-based colorimetric assay; settings: Homo sapiens, A549, 72 h; how it was run: as §1
T98G = assay: Cytotoxicity against apoptotic-resistant human T98G cells assessed as growth inhibition after 72 hrs by MTT-based colorimetric assay; settings: Homo sapiens, T98G, 72 h; how it was run: as §1

Row | Compound | IC50 (LoVo) | IC50 (MCF7) | IC50 (PC-3) | IC50 (B16-F10) | IC50 (SK-MEL-28) | IC50 (A549) | IC50 (T98G)
1 | Cn1c2cnc1OCC/C=C\CCCCOc1ccccc1-2 | 40 µM | 63 µM | 62 µM | 70 µM | 85 µM | 74 µM | 100 µM
2 | C=CCCCCOc1ncc(I)n1C | 84 µM | > 100 µM | > 100 µM | 51 µM | > 100 µM | > 100 µM | > 100 µM
3 | CCCCOc1ncc(-c2ccccc2OC)n1C | 39 µM | 55 µM | 71 µM | 71 µM | 82 µM | 87 µM | 96 µM
4 | C=CCCCCOc1ncc(-c2cc(Cl)ccc2OC)n1C | 28 µM | 25 µM | 32 µM | 29 µM | 28 µM | 34 µM | 48 µM
5 | C=CCCCCOc1nccn1C | > 100 µM | > 100 µM | > 100 µM | 51 µM | > 100 µM | > 100 µM | > 100 µM
